Activity calls are given as the source filed them. No cut-off for these calls is given here.
Key:
[1] = Cytotoxicity against human H1299 cells at 10 uM after 48 hrs by MTT assay realtive to control; format: functional; details: NCI-H1299, 48 h
Procedure, shortened: (§1)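 H1299 non-small-cell lung cells were kept in RPMI 1640 with 10% FBS and penicillin/streptomycin at 37 °C under 5% CO2. About 2 × 10^3 cells per well were pre-incubated for 24 h. Compound was added from freshly made DMSO solution diluted in complete medium and left for 48 h. MTT was then added for 4 h at 37 °C, followed by 20% SDS/50% DMF lysis buffer for 16 h at 37 °C, and absorbance read at 550 nm.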

[2] = Cell viability of human H1299 cells at 1 uM after 48 hrs by MTT assay relative to control; details: NCI-H1299, 48 h
[3] = biological target: T1, Telomerase reverse transcriptase (Homo sapiens, UniProt O14746); experiment: Effect on human TERT expressed in H1299 cells at 100 uM after 24 hrs by SEAP assay relative to control
[4] = Cytotoxicity against human H1299 cells at 100 uM after 48 hrs by MTT assay realtive to control; format: functional; details: NCI-H1299, 48 h; procedure, shortened: as §1
[5] = biological target: T1, Telomerase reverse transcriptase; experiment: Effect on human TERT expressed in H1299 cells at 1 uM after 24 hrs by SEAP assay relative to control
[6] = biological target: T1, Telomerase reverse transcriptase; experiment: Effect on human TERT expressed in H1299 cells at 10 uM after 24 hrs by SEAP assay relative to control
[7] = Cytotoxicity against human TERT immortalized BJ1 cells at 1 uM after 48 hrs by MTT assay relative to control; format: cell-based, BJ
Procedure, shortened: (§2)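 hTERT-immortalized BJ1 fibroblasts were grown in DMEM with 10% FCS, 1 mM pyruvate and 4 mM […]. Cells (about 2 × 10^3 per well) were seeded and held 24 h at 37 °C. Compounds were freshly dissolved in DMSO, diluted into medium and left on the cells 48 h. MTT was added for 4 h, then SDS/DMF lysis buffer for 16 h. Absorbance was read at 550 nm and expressed relative to untreated cells (100%).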

[8] = biological target: T1, Telomerase reverse transcriptase; experiment: Inhibition of telomerase in human H1299 cells at 1 to 20 uM by TRAP assay; format: cell-based
Procedure, shortened: (§3)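 Modified TRAP assay using 2 µg total lysate from H1299 lung cancer cells as the telomerase source. Compounds were tested at 1, 5, 10 and 20 µM. Products were resolved on 10% polyacrylamide gels and stained with SYBR Green. A Taq-polymerase internal control was included, along with positive and negative controls.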

[9] = Cytotoxicity against human TERT immortalized BJ1 cells at 10 uM after 48 hrs by MTT assay relative to control; format: cell-based, BJ; procedure, shortened: as §2
[10] = biological target: T1, Telomerase reverse transcriptase; experiment: Inhibition of G-quadruplex-induced human TERT in H1299 cells by TRAP assay; format: cell-based; procedure, shortened: as §3
[11] = Cytotoxicity against human TERT immortalized BJ1 cells at 100 uM after 48 hrs by MTT assay relative to control; format: cell-based, BJ; procedure, shortened: as §2
[12] = biological target: T1, Telomerase reverse transcriptase; experiment: Effect on human TERT expressed in BJ1 cells at 10 uM after 24 hrs by SEAP assay relative to control; details: BJ
[13] = biological target: T1, Telomerase reverse transcriptase; experiment: Effect on human TERT expressed in BJ1 cells at 100 uM after 24 hrs by SEAP assay relative to control; details: BJ
[14] = biological target: T1, Telomerase reverse transcriptase; experiment: Effect on human TERT expressed in BJ1 cells at 1 uM after 24 hrs by SEAP assay realtive to control; details: BJ

T1 sequence (O14746 whole entry): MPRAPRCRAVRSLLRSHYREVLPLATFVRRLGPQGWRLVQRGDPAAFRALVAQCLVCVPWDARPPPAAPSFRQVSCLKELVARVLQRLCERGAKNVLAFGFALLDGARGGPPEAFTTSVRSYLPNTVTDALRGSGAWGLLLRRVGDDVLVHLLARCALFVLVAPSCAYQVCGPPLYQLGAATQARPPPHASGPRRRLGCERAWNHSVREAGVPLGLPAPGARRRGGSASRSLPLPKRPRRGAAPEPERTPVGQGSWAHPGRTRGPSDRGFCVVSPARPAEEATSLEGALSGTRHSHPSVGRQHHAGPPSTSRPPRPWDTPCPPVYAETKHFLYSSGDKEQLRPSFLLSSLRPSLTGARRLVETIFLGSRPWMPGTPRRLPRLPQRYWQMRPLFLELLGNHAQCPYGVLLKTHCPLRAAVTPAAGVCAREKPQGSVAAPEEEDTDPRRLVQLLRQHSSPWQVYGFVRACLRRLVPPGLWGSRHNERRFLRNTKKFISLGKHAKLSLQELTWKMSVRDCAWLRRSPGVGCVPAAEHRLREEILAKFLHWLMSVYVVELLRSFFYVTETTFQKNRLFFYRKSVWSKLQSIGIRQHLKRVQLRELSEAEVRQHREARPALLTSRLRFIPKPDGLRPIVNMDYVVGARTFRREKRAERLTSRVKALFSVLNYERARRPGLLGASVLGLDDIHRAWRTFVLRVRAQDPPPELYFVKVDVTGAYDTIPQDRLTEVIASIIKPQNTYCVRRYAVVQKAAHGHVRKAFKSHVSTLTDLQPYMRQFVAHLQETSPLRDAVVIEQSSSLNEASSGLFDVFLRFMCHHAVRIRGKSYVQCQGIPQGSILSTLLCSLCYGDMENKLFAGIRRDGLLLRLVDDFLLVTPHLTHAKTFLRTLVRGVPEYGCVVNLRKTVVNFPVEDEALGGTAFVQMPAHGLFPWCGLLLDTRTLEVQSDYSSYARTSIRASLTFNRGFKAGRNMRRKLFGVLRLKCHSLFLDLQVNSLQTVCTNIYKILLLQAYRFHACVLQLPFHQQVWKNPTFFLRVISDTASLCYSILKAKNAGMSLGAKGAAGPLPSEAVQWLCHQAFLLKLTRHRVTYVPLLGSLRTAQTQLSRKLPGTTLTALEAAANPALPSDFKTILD

Row | residual activity [3] [%] | residual activity [5] [%] | residual activity [6] [%] | Activity [8] | IC50 [10] [µM] | residual activity [12] [%] | residual activity [13] [%] | residual activity [14] [%] | Structure (SMILES) | viability at 10 µM [1] [%] | cell viability at 1 µM [2] [%] | viability at 100 µM [4] [%] | viability at 48 h, 1 µM [7] [%] | viability at 48 h, 10 µM [9] [%] | viability at 48 h, 100 µM [11] [%]
1 | 25 | 55 | 33 | Active | 8.4 | – | – | – | O=C(CCN1CCCCC1)Nc1ccc2c(c1)C(=O)c1cc(NC(=O)CCN3CCCCC3)ccc1C2=O | 44 | 87 | 18 | 92 | 54 | 41
2 | 71 | 75 | 71 | Active | – | 118 | 131 | – | O=C(CCN1CCNCC1)Nc1ccc2c(c1)C(=O)c1cc(NC(=O)CCN3CCNCC3)ccc1C2=O | 94 | 97 | 102 | 96 | 100 | 88
3 | 22 | 68 | 33 | Active | – | – | 97 | – | CCNCCC(=O)Nc1ccc2c(c1)C(=O)c1cc(NC(=O)CCNCC)ccc1C2=O | 59 | 86 | 34 | 82 | 73 | 42
4 | 1 | 5 | 13 | Active | – | 61 | 38 | 86 | CN(C)CCC(=O)Nc1ccc2c(c1)C(=O)c1cc(NC(=O)CCN(C)C)ccc1C2=O | 53 | 1 | 1 | 94 | 30 | 22
5 | 13 | 52 | 22 | Active | – | 133 | – | – | CCCNCCC(=O)Nc1ccc2c(c1)C(=O)c1cc(NC(=O)CCNCCC)ccc1C2=O | 50 | 80 | 13 | 75 | 65 | 38
6 | 85 | 83 | 87 | – | – | 130 | 108 | 137 | O=C1c2ccc(NC(=O)C3CCCC3)cc2C(=O)c2cc(NC(=O)C3CCCC3)ccc21 | 77 | 91 | 42 | 77 | 68 | 58
7 | 80 | 97 | 91 | – | – | 79 | 40 | 85 | O=C(Cc1ccccc1)Nc1ccc2c(c1)C(=O)c1cc(NC(=O)Cc3ccccc3)ccc1C2=O | 96 | 106 | 75 | 93 | 80 | 86
8 | 63 | 74 | 69 | – | – | 121 | 103 | 118 | O=C(CN1CCCCC1)Nc1ccc2c(c1)C(=O)c1cc(NC(=O)CN3CCCCC3)ccc1C2=O | 37 | 50 | 35 | 89 | 78 | 22
9 | 78 | 88 | 86 | – | – | 42 | 75 | 13 | O=C(CCCCl)Nc1ccc2c(c1)C(=O)c1cc(NC(=O)CCCCl)ccc1C2=O | 40 | 84 | 22 | 72 | 62 | 58

Row | Structure (SMILES) | residual activity [3] [%] | residual activity [5] [%] | residual activity [6] [%] | Activity [8] | IC50 [10] [µM] | residual activity [12] [%] | residual activity [13] [%] | residual activity [14] [%] | viability at 10 µM [1] [%] | cell viability at 1 µM [2] [%] | viability at 100 µM [4] [%] | viability at 48 h, 1 µM [7] [%] | viability at 48 h, 10 µM [9] [%] | viability at 48 h, 100 µM [11] [%]
10 | O=C1c2ccc([N+](=O)[O-])cc2C(=O)c2cc([N+](=O)[O-])ccc21 | 62 | 87 | 85 | – | – | 60 | 65 | 55 | 95 | 97 | 69 | 91 | 91 | 86

— ChEMBL document CHEMBL1155063 (Bioorg Med Chem, 2008)
